We go through two compounds from ChEMBL document CHEMBL1671809, “Discovery of phosphoric acid mono-{2-[(E/Z)-4-(3,3-dimethyl-butyrylamino)-3,5-difluoro-benzoylimino]-thiazol-3-ylmethyl} ester (Lu AA47070): a phosphonooxymethylene prodrug of a potent and selective hA(2A) receptor antagonist” (J Med Chem, 2011).

Data set [1] deals with Rattus norvegicus. Nature of the data set: Cmax in Sprague-Dawley rat assessed as 4-(3,3-Dimethyl-butyrylamino)-3,5-difluoro-N-thiazol-2-yl-benzamide level at 1.5 mg/kg, po. It counts as ADME, organism-based. Also noted: dose 1.5 mg/kg, route oral. To be noted: in vivo. Summed up: (§1)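 Prodrugs dosed po in aqueous 10% hydroxypropyl β-cyclodextrin (2 mL/kg) to rats; doses expressed as parent-drug equivalents; n = 3. Six tail-vein blood samples (~100 μL) taken between 5 and 420 min. Parent drug in plasma measured by HTLC-MS/MS. Profiles fitted with a one-compartment model; AUC extrapolated to infinity.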

In data set [2] the test system is Rattus norvegicus. Nature of the data set: Oral bioavailability in Sprague-Dawley rat assessed as 4-(3,3-Dimethyl-butyrylamino)-3,5-difluoro-N-thiazol-2-yl-benzamide level at 15 mg/kg. It counts as ADME, organism-based. The note with it: in vivo. Summed up: as §1
Data set [3] relates to Rattus norvegicus. Kind of data set: Oral bioavailability in Sprague-Dawley rat assessed as 4-(3,3-Dimethyl-butyrylamino)-3,5-difluoro-N-thiazol-2-yl-benzamide level at 1.5 mg/kg. It counts as ADME, organism-based. The note with it: in vivo. Summed up:
as §1

Data set [4] relates to Rattus norvegicus. Nature of the data set: AUC in Sprague-Dawley rat assessed as 4-(3,3-Dimethyl-butyrylamino)-3,5-difluoro-N-thiazol-2-yl-benzamide level at 15 mg/kg, po. The data set is classed as ADME, organism-based, Plasma. To be noted: in vivo. More on the design: dose 15 mg/kg, route oral. Summed up: as §1
Data set [5] deals with Rattus norvegicus. Kind of data set: Tmax in Sprague-Dawley rat assessed as 4-(3,3-Dimethyl-butyrylamino)-3,5-difluoro-N-thiazol-2-yl-benzamide level at 15 mg/kg, po. The data set is classed as ADME, organism-based. Also noted: dose 15 mg/kg, route oral. To be noted: in vivo. Summed up:
as §1

Data set [6] concerns Rattus norvegicus. Nature of the data set: Tmax in Sprague-Dawley rat assessed as 4-(3,3-Dimethyl-butyrylamino)-3,5-difluoro-N-thiazol-2-yl-benzamide level at 1.5 mg/kg, po. It counts as ADME, organism-based. Also noted: dose 1.5 mg/kg, route oral. To be noted: in vivo. Summed up: as §1
Data set [7] can be described thus: Chemical stability of the compound assessed as half life. The data set is classed as physicochemical. Summed up:
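Prodrug was dissolved in water, filtered, and diluted to approximately 0.05 mg/mL in buffers of different pH. Sealed vials were stored at 50 C to accelerate hydrolysis. Samples were diluted 1:1 with acetonitrile and analysed by HPLC for prodrug and hydrolysis products.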

The nature of data set [8]: Aqueous solubility of the compound at pH 6.9. To be noted: buffer. The data set is classed as physicochemical.
In data set [9] the test system is Rattus norvegicus. Kind of data set: Cmax in Sprague-Dawley rat assessed as 4-(3,3-Dimethyl-butyrylamino)-3,5-difluoro-N-thiazol-2-yl-benzamide level at 15 mg/kg, po. The data set is classed as ADME, organism-based. Also noted: dose 15 mg/kg, route oral. The note with it: in vivo. Summed up:
as §1

The subject of data set [10] is Rattus norvegicus. Kind of data set: Oral bioavailability in Sprague-Dawley rat assessed as 4-(3,3-Dimethyl-butyrylamino)-3,5-difluoro-N-thiazol-2-yl-benzamide level at 1.4 mg/kg. To be noted: in vivo. The data set is classed as ADME, organism-based. Summed up: as §1
Data set [11] concerns Rattus norvegicus. Nature of the data set: Tmax in Sprague-Dawley rat assessed as 4-(3,3-Dimethyl-butyrylamino)-3,5-difluoro-N-thiazol-2-yl-benzamide level at 1.4 mg/kg, po. It counts as ADME, organism-based. Also noted: dose 1.4 mg/kg, route oral. To be noted: in vivo. Summed up:
as §1

Data set [12] has as its system Rattus norvegicus. Kind of data set: Cmax in Sprague-Dawley rat assessed as 4-(3,3-Dimethyl-butyrylamino)-3,5-difluoro-N-thiazol-2-yl-benzamide level at 1.4 mg/kg, po. The data set is classed as ADME, organism-based. Also noted: dose 1.4 mg/kg, route oral. To be noted: in vivo. Summed up: as §1
Data set [13] can be described thus: Aqueous solubility of the compound at pH 4. To be noted: water. It counts as physicochemical.

In brackets after ≈: the same amount, converted by molar mass.

As usually defined, the Cmax is the peak of the concentration-time curve. The term AUC denotes concentration integrated over time. Broadly, the Tmax is the time from dosing to the highest level. Broadly, the half-life is the time needed for the level to fall by half in the phase considered. As usually defined, the solubility is how much of the substance goes into solution per volume. The low end stands for little dissolved substance, the high end for much dissolved substance. In the case of `CC(C)(C)CC(=O)Nc1c(F)cc(C(=O)/N=c2\sccn2COP(=O)(O)O)cc1F`, the highest concentration (Cmax) in the data set on Rattus norvegicus [1] was determined as 869 ng/mL; with Rattus norvegicus [9], 6413 ng/mL. For the same compound, the F with Rattus norvegicus [2] was found to be 66%; in the data set on Rattus norvegicus [3] it was 55%. For the same compound, in the data set with Rattus norvegicus [4], the AUC came to 35000 ng·h/mL. Further, the results for the Tmax in the data set on Rattus norvegicus [5] and in the data set with Rattus norvegicus [6] were 24 min and 30 min, respectively. The half-life in [7] is over 96000 min. In data set [8], this compound showed a solubility of 8.6 mg/mL (≈ 18.6 mM).

As to `CC[C@H](C)[C@H](N)C(=O)OCn1ccs/c1=N\C(=O)c1cc(F)c(NC(=O)CC(C)(C)C)c(F)c1`, the F in the data set on Rattus norvegicus [10] turned out to be 31%. Also, the time of peak concentration (Tmax) in the data set on Rattus norvegicus [11] was 54 min. Moreover, in [7], the half-life is 24 min. Further, in the data set on Rattus norvegicus [12], the Cmax came out at 381 ng/mL. This compound also showed a solubility in data set [13] of 19.4 mg/mL (≈ 39.1 mM).
